# ERAP1 HTS inh: human ERAP1 aminopeptidase inhibitors, primary screen, biochemical, single point, plate reader | Endoplasmic reticulum aminopeptidase 1 (Homo sapiens), Q9NZ08 | recombinant ERAP1, Leu-AMC fluorescence, 60 min | inhibition, % at 10.7 µM | actives 0.15% (n = 340,000);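 active = mean replicate inhibition of at least 30%, or all replicates individually reaching that 30% level; inactive = mean below 30% and not every replicate reaching it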;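 also: 0% = neutral control wells and 100% = L-leucinethiol positive control wells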
# Target sequence (Q9NZ08 whole entry, looked up): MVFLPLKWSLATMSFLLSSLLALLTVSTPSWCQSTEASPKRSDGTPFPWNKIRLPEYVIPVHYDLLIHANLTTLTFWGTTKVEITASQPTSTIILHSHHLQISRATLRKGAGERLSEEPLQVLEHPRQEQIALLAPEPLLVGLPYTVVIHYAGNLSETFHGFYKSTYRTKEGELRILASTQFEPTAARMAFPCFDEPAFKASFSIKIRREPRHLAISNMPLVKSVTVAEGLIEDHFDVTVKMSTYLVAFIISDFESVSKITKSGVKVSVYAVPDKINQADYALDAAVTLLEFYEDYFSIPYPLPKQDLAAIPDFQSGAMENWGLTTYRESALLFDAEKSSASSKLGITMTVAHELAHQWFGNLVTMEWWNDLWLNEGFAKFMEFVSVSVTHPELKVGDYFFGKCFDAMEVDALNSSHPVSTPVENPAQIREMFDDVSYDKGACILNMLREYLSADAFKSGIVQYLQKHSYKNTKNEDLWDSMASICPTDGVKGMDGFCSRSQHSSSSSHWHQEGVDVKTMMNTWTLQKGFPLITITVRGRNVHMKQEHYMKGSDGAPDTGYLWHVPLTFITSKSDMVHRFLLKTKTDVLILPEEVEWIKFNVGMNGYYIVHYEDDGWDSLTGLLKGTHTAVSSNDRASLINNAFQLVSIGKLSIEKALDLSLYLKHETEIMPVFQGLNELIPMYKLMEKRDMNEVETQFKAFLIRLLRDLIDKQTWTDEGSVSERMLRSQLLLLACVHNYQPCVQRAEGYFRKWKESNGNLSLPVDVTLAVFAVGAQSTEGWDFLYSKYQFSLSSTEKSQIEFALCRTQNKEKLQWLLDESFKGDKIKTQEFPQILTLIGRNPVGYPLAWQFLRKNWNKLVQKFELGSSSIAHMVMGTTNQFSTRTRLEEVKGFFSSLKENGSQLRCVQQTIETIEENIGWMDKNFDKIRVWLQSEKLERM
# S100A4 MyoIIA: inhibitors of S100A4-myosin IIA peptide binding, primary screen, biochemical, fluorescence polarization, TAMRA-MyoIIA peptide; inhibition, % at 10.7 µM; Protein S100-A4 (Homo sapiens), P26447; AID 652163, 2013; actives 0.14% (n = 360,000);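 active = mean inhibition of at least 70% across replicates, with every replicate also reaching that level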
#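 incubation = readout 5 min after mixing, signal stable up to 60 min | system = S100A4 monomer protein | buffer or medium = HEPES pH 7.2 with CaCl2, KCl, NaCl, DTT, Triton | benchmarks = neutral control DMSO, positive control TFP | also added = fluorescent myosin IIA peptide, 5 nM | compound dosing = one concentration per compound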
# SIRT5 block: SIRT5 desuccinylase inhibitors, primary screen, biochemical, fluorescence imaging, single point, set 5. NAD-dependent protein deacylase sirtuin-5, mitochondrial (Homo sapiens), Q9NXA8. Purified SirT5, succinyl-peptide AMC, trypsin-coupled fluorescence. inhibition, % at 15 µM. actives 1.1% (n = 330,000). AID 652115, 2013; in the data active = inhibition above about 15%
# CFTR F508del cor: F508del CFTR correction, initial screen, CFBE line, single point. CFBE cells, YFP halide quenching; stimulated with forskolin plus potentiator P3; % fluorescence drop versus neutral controls. activity (quench increase), % at 7.58 µM. actives 0.36% (n = 350,000). AID 720511, 2013;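 active = mean added fluorescence quench of at least 8% versus neutral control, with both replicates also reaching 8%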;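 also: cells transiently co-express mutant CFTR-F508del with the halide-sensitive YFP; corrector assay measuring rescue of mutant channel to the surface after 24 h compound exposure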
# rRNA inh HTS: reduced GFP signal of wild-type E. coli, primary screen, bacterial rRNA inhibitor project, GFP/RFP fluorescence, OD600, single point. GFP signal change (wild-type ribosome), % (test concentration not listed). E. coli WT GFP vs humanized-ribosome RFP mutants, 24 h; hits give low values; DMSO median 0, no signal -100. actives 1.6% (n = 350,000);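 active = significant combined selectivity score with lowered wild-type GFP, culture density cut under 30%, mutant RFP and density less affected; inactive = any of these conditions unmet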
# An asterisk follows results filed as active; nt = no result given. Shown are actives, neighbours in structure and some others; about 3.1% of the full set was active somewhere.
SMILES,ERAP1 HTS inh,S100A4 MyoIIA,SIRT5 block,CFTR F508del cor,rRNA inh HTS
COc1ccc(N2CCN(CCS(=O)(=O)c3cc(Cl)ccc3Cl)CC2)cc1,-0.5,-3.0,0.5,-3.1,-21.6*
Cc1cc(/C=N/NC(N)=S)c(O)c(/C=N/NC(N)=S)c1,-2.0,-0.3,-1.7,14.0*,30.2
COc1ccc(CN(C)C[C@@H]2Oc3ccc(NC(=O)CCC(F)(F)F)cc3C(=O)N([C@H](C)CO)C[C@H]2C)cc1,0.4,-2.8,29.3*,-2.5,4.2
COC(=O)c1ccc(CSc2cc(C)c3ccccc3n2)o1,-1.9,5.0,-3.2,-1.1,-22.2*
CCc1cc2c(=O)c(-c3cnn(-c4ccccc4)c3)c(C)oc2cc1OCC(=O)Nc1cccc(C)c1,1.6,-4.6,26.5*,nt,8.2
C[C@@H]1CCCCO[C@@H](CN(C)Cc2ccccc2)[C@@H](C)CN([C@@H](C)CO)C(=O)c2cc(NS(=O)(=O)c3ccc(Cl)cc3)ccc2O1,-1.5,-10.4,17.9*,1.6,-5.9
O=C(COC(=O)CSc1ccc([N+](=O)[O-])cc1)NCC1CCCO1 (stereo unspecified),0.0,-0.5,10.8,1.0,4.0
O=S(=O)(O)c1cc(O)c2ccc(Nc3ccccc3)cc2c1,40.2*,-12.4,nt,2.2,-3.8
COc1ccccc1NC(=O)N[C@@H]1C=C[C@@H](CC(=O)N2CCC(Cc3ccccc3)CC2)O[C@H]1CO,5.2,7.3,4.0,0.1,-3.8
CN(C)C(=O)c1cccc(-c2ccc3c(c2)[C@H]2[C@H](CCN2Cc2ccccc2F)[C@@H](CO)N3)c1,nt,nt,nt,2.6,2.2
C[C@H](CO)N1C[C@H](C)[C@H](CN(C)Cc2ccc(Oc3ccccc3)cc2)Oc2ccc(NC(=O)CCC(F)(F)F)cc2C1=O,-1.1,-6.9,15.1*,-0.9,-9.0
CCNC1=C(Cl)C(=O)c2ccccc2C1=O,nt,7.7,nt,nt,nt
CC(C)(C)NC(=O)CC1C(=O)NCCN1Cc1c(F)cccc1Cl (stereo unspecified),1.2,-5.5,-2.2,nt,15.5
O=C(Cc1cccc2ccccc12)NCCOc1ccccc1F,-8.6,-12.1,-5.8,1.3,-38.9*
N=c1c2c(n(Cc3ccc(F)cc3)c3c1CCC3)CCCC2,-5.7,-0.4,5.0,4.6,-31.0*
C[C@H](CO)N1C[C@H](C)[C@@H](CN(C)C(=O)CCCN(C)C)OCCCC[C@H](C)Oc2ccc(NC(=O)c3ccccc3)cc2C1=O,1.2,-4.6,-0.4,1.1,-1.9
Cc1ccccc1NC(=O)c1ccccc1NC(=O)Cc1cccc2ccccc12,6.5,-1.4,-4.3,-0.5,-7.6
CCC(Sc1nc2ccncc2[nH]1)C(=O)Nc1ccc(C)c(Cl)c1 (stereo unspecified),1.7,78.6*,-1.9,-1.0,-41.8
CC(=O)N(C)C[C@H]1Oc2ncc(-c3cccc(C#N)c3)cc2C(=O)N([C@@H](C)CO)C[C@H]1C,1.5,3.8,6.0,nt,1.6
CCOc1ccccc1NC(=O)Nc1ccncc1,-3.8,-2.6,-0.1,0.2,0.9
O=C(Cc1ccccn1)NCC[C@H]1CC[C@H](NC(=O)c2ccccc2F)[C@@H](CO)O1,10.8,3.4,-0.3,4.7,5.3
O=C(CCNC(=O)c1ccc([N+](=O)[O-])cc1)NCCC1=CCCCC1,-1.1,-2.1,-4.0,5.4,-2.2
CC(C)C(=O)Nc1ncc(Cc2cccc(Cl)c2)s1,-0.8,-3.5,-0.2,1.0,-27.6
CSc1nc(N)nc2c1ncn2CC(=O)NCc1ccc2c(c1)OCO2,-1.1,-2.9,21.4*,1.9,6.6
COc1ccc(C(=O)NCCN(C)C)c2nc3ccccc3cc12,4.6,4.8,-1.5,14.7*,-32.0

# Compound activity: PubChem BioAssay, Broad Institute
